According to PMC9420430 (Current Research in Immunology, 2022):
Read-outs that look alike come from different tables or passages of the source. One block for each molecule: values may come before it.

Key:
[1] = molecular target: T1, HLA-A*02:01 (Homo sapiens, UniProt P04439, D140Y/D185E/D98H/E176V/E277Q/G131W/G231S/I119V/I121R/I166T/I218V/L300P/L318F/N151K/N90K/P208A/P217A/Q86G/Q94H/R138H/R169H/T345S); format: binding; settings: for peptide exchange (in words): NA9 for NV9-FITC on A2, 25 °C
[2] = tested on: A2/NA9; experiment: Thermal stability by nanoscale differential scanning fluorimetry, A2/NA9; set-up: species or system human; settings: for destabilization of A2 complex (in words): ethanediol, 20% DMSO, Table S5
In short: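 Refolded, SEC-purified HLA-A2/peptide complex, 4 µM in citrate-phosphate buffer pH 7.6 (187.3 mM Na₂HPO₄, 6.35 mM citric acid). Mixed 1:1 with solvent or dipeptide at 2x test concentration in the same buffer, giving 2 µM complex. nanoDSF in capillaries: ex 280 nm, em 330 and 350 nm, ramp 1.0 °C/min from 15 or 20 °C to 80 °C.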

[3] = molecular target: HLA-B*07:02 (Homo sapiens, UniProt P01889); format: binding; settings: pre-bound APGIRDHESA
[4] = molecular target: T1, HLA-A*02:01; format: binding
[5] = tested on: β2m; experiment: Thermal stability by nanoscale differential scanning fluorimetry, β2m; set-up: species or system human
[6] = molecular target: HLA-A*24:02 (Homo sapiens, UniProt P04439, D101N/D140Y/D185E/E176V/E190D/F33S/G103R/G107R/I119L/I121M/I306V/K335N/L105A/L180Q/L300P/N151K/N90K/Q86E/Q94H/R106L/R138H/R89G/T104I/T345S/V100E/W191G/Y123F); format: binding; settings: pre-bound TLn9, ethanol vs 10 mM GF, 25 °C
In short: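 Complex (300 nM final) preincubated 15 min with the test compound or 10 mM dipeptide in 50 mM HEPES, 150 mM NaCl, pH 7.5. FITC-labeled incoming peptide added at 100 nM final. Exchange followed in real time by fluorescence anisotropy (ex 494 nm, em 517 nm) at 25 °C.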

[7] = molecular target: H-2K^b (Mus musculus, UniProt P01901); format: binding, murine; settings: pre-bound FAPGNYPAL
[8] = tested on: A2/IV9; experiment: Thermal stability by nanoscale differential scanning fluorimetry, A2/IV9; set-up: species or system human; settings: no reagent
[9] = molecular target: disulfide-stabilized HLA-A*02:01 (Y84C/A139C) (Homo sapiens, UniProt P04439, D140Y/D185E/D98H/E176V/E277Q/G131W/G231S/I119V/I121R/I166T/I218V/L300P/L318F/N151K/N90K/P208A/P217A/Q86G/Q94H/R138H/R169H/T345S/A163C/Y108C); format: binding
[10] = molecular target: disulfide-stabilized HLA-A*02:01 (Y84C/A139C) / beta-2 microglobulin, peptide-free (human); experiment: fluorescence polarisation
[11] = tested on: A2/NV9; experiment: Thermal stability by nanoscale differential scanning fluorimetry, A2/NV9; set-up: species or system human; settings: no reagent

peptide exchange (in words) [1]: ineffective
Molecule: CCCO [1-propanol]

peptide exchange (in words) [1]: ineffective
Molecule: CCC(C)O (stereo not shown) [2-butanol]

Molecule: C[S+](C)[O-] [DMSO, Dimethylsulfoxide]
destabilization of A2 complex (in words) [2]: destabilizes to an extent similar to 10% ethanol

peptide exchange (in words) [1]: enhanced exchange only to a minor extent
destabilization of A2 complex (in words) [2]: destabilizes A2 only slightly
Molecule: OCCO [EDO, 1,2-Ethanediol]

lower endpoint anisotropy with temperature increase (in words) ([1]; 20% ethanol, 25, 32, 37 °C, less A2 available to bind the incoming peptide): especially dramatic
peptide exchange (in words) [3]: also catalyzes exchange
peptide exchange (in words) [4]: considerably less than that of 10 mM GM
Tm ([5]; 20% solvent, β2m alone, citrate-phosphate buffer pH 7.6, 1.0 °C/min): 45 °C
ΔTm ([5]; β2m, 20% solvent vs no reagent): −20.5 °C
peptide exchange (in words) [6]: dramatically superior to the dipeptide
peptide exchange (in words) [7]: also catalyzes exchange
ΔTm ([2]; A2/NA9, 20% ethanol vs no reagent): −16.7 °C
Molecule: CCO [EtOH, Ethanol]
peptide exchange (in words) [1]: 10% ethanol showed an acceleration similar to the dipeptide

peptide exchange (in words) [1]: 20% methanol was only slightly slower
Molecule: CO [MeOH, Methanol]

Molecule: ILKEPVHGV [IV9]
Tm of complex compared to β2m alone (in words) [8]: not significantly different from those of β2m alone

acceleration of dissociation by 20% ethanol [9]: about six-fold
Molecule: NLVPKTAMRAVATA [NA9-TAM]

fold acceleration of dissociation by 20% ethanol (against no ethanol) [10]: 6 fold
Molecule: NLVPK_(TAMRA)VATA (peptide)

Molecule: NLVPMVATV [NV9]
Tm of complex compared to β2m alone (in words) [11]: not significantly different from those of β2m alone
